Measurements as given in ChEMBL document CHEMBL3877271, “Antagonizing STAT3 activation with benzo[b]thiophene 1, 1-dioxide based small molecules” (Eur J Med Chem, 2017).
The source made the active and inactive calls. The calls are words filed in the database; no cut-off is given here.

What was measured:
[1] = Antiproliferative activity against human MDA-MB-231 cells after 72 hrs by MTT assay; assay type: functional, cell-based; conditions: MDA-MB-231, 72 h
How it was run: (§1)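 Cells in RPMI-1640 with 10% FBS, penicillin/streptomycin, 37 °C, 5% CO₂; seeded 3000-5000 cells/well, left overnight (16 h), then medium replaced with fresh medium holding serial dilutions in triplicate for 72 h. MTT read-out; viability = absorbance of treated/solvent control × 100%. Stattic served as reference.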

[2] = Antiproliferative activity against human A549 cells after 72 hrs by MTT assay; assay type: functional, cell-based; conditions: A549, 72 h; how it was run: as §1
[3] = Antiproliferative activity against human MCF7 cells after 72 hrs by MTT assay; assay type: functional, cell-based; conditions: MCF7, 72 h; how it was run: as §1
[4] = Antiproliferative activity against human HCT116 cells after 72 hrs by MTT assay; assay type: functional, cell-based; conditions: HCT-116, 72 h; how it was run: as §1
[5] = Antitumor activity against mouse 4T1 cells implanted in ICR mouse assessed as tumor growth inhibition at 1 mg/kg, ip administered once in 4 days for 11 days measured on day 12 relative to control; assay type: functional; conditions: 4T1, ip, read-out: TGI
How it was run: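 Male ICR mice, 5 weeks old, inoculated with 2 × 10⁶ 4T1 cells at the right armpit. At 24 h, randomised into groups of 6 and dosed i.p.; vehicle PBS/DMSO (8:2) daily for 11 days. Killed day 12; tumours weighed; TI% = (1 − mean treated/mean control weight) × 100. Tumour p-STAT3 and STAT3 assessed by western blot.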

Mus musculus = assay: Toxicity in ICR mouse implanted with mouse 4T1 cells assessed as body weight loss at 1 mg/kg, ip administered once in 4 days for 11 days measured daily during compound dosing; assay type: organism-based; conditions: in vivo
How it was run: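 4T1-bearing male ICR mice (5 weeks, 6/group), dosed i.p. with PBS/DMSO (8:2) vehicle control. Body weight recorded daily. BI% = (1 − mean treated/mean control body weight) × 100.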

[6] = molecular target: Signal transducer and activator of transcription 3 (Homo sapiens) (UniProt P40763); assay: Inhibition of STAT3 dimer DNA binding activity in human MDA-MB-231 nuclear extract at 5 uM preincubated for 24 hrs followed by addition of [32P]hSIE by electrophoretic mobility shift assay
Chain of Signal transducer and activator of transcription 3 (Homo sapiens) (P40763 whole entry): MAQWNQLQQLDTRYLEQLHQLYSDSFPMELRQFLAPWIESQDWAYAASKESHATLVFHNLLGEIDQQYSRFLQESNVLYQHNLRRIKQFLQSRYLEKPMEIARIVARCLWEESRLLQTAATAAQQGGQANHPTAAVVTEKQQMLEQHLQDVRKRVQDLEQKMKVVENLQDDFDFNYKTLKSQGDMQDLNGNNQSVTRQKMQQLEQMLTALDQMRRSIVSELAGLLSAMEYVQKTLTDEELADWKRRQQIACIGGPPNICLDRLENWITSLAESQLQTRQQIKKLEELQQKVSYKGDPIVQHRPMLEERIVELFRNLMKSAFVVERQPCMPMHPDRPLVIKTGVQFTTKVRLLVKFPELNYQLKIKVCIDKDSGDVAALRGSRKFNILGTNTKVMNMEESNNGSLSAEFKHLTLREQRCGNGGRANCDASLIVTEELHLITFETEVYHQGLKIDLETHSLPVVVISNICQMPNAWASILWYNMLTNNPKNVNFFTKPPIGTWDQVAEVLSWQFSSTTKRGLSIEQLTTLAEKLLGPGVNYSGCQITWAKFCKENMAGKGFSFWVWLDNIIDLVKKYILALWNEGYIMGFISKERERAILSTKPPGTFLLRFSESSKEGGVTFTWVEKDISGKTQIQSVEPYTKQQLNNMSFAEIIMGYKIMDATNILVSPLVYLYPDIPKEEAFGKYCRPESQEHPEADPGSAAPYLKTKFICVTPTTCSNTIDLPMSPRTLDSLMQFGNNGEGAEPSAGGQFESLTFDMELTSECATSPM
How it was run: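 Cells treated 24 h in fresh growth medium. Nuclear extracts of equal total protein incubated with ³²P-labelled hSIE oligonucleotide probe and resolved by EMSA; Stattic 5 µM as comparator.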

MDA-MB-231 = assay: Potency index, ratio of stattic IC50 to compound IC50 for human MDA-MB-231 cells; assay type: functional
A549 = assay: Potency index, ratio of stattic IC50 to compound IC50 for human A549 cells; assay type: functional
MCF7 = assay: Potency index, ratio of stattic IC50 to compound IC50 for human MCF7 cells; assay type: functional
HCT-116 = assay: Potency index, ratio of stattic IC50 to compound IC50 for human HCT116 cells; assay type: functional

Row | inhibition [6] | SMILES | IC50 [1] | IC50 [2] | IC50 [3] | IC50 [4] | inhibition in vivo at 1 mg/kg [5] | Activity (Mus musculus) | Ratio IC50 (MDA-MB-231) | Ratio IC50 (A549) | Ratio IC50 (MCF7) | Ratio IC50 (HCT-116)
1 |  | O=S1(=O)C=Cc2ccc(Nc3ccc(C(F)(F)F)cc3)cc21 | 1.3 µM | 1.14 µM | 1.27 µM | 1.34 µM |  |  |  |  |  | 
2 |  | COc1cc(Nc2ccc3c(c2)S(=O)(=O)C=C3)cc(OC)c1OC | 1.43 µM | 1.88 µM | 2.23 µM | 1.42 µM |  |  |  |  |  | 
3 |  | N#Cc1cccc(Nc2ccc3c(c2)S(=O)(=O)C=C3)c1 | > 10 µM | > 10 µM | > 10 µM | > 10 µM |  |  |  |  |  | 
4 |  | O=S1(=O)C=Cc2ccc(Nc3cccc(C(F)(F)F)c3)cc21 | 1.31 µM | 1.44 µM | 2.5 µM | 1.37 µM |  |  |  |  |  | 
5 |  | COc1cccc2c1C(=O)c1c(O)c3c(c(O)c1C2=O)C[C@@](O)(C(=O)CO)C[C@@H]3O[C@H]1C[C@H](N)[C@H](O)[C@H](C)O1 [DOXORUBICIN] |  |  |  |  | 67% | Toxic |  |  |  | 
6 |  | O=S1(=O)C=Cc2cccc(Nc3cc(C(F)(F)F)cc(C(F)(F)F)c3)c21 | 3.12 µM | 3.84 µM | 5.11 µM | 3.6 µM |  |  |  |  |  | 
7 |  | COc1cc(Nc2cccc3c2S(=O)(=O)C=C3)cc(OC)c1OC | 0.99 µM | 0.95 µM | 0.93 µM | 1.15 µM |  |  |  |  |  | 
8 | Active | O=[N+]([O-])c1ccc2c(c1)S(=O)(=O)C=C2 | 1.68 µM | 4.4 µM | 2.36 µM | 1.08 µM |  |  |  |  |  | 
9 |  | O=S1(=O)C=Cc2cccc(Nc3ccc(Cl)c(Cl)c3)c21 | 1.36 µM | 0.66 µM | 0.57 µM | 0.68 µM |  |  |  |  |  | 
10 |  | Cc1ccc(Nc2cccc3c2S(=O)(=O)C=C3)cc1 | 1.56 µM | 2.68 µM | 1.89 µM | 4 µM |  |  |  |  |  | 
11 |  | Cc1cc(C)cc(Nc2cccc3c2S(=O)(=O)C=C3)c1 | 3.12 µM | 4.8 µM | 8.8 µM | > 10 µM |  |  |  |  |  | 
12 |  | COc1ccccc1Nc1cccc2c1S(=O)(=O)C=C2 | 2.4 µM | 2.59 µM | 5.1 µM | 5 µM |  |  |  |  |  | 
13 |  | O=S1(=O)C=Cc2ccc(Nc3ccc(Cl)cc3)cc21 | 6.72 µM | 2.3 µM | 2.67 µM | 4.44 µM |  |  |  |  |  | 
14 |  | O=S1(=O)C=Cc2cccc(Nc3ccc(C(F)(F)F)cc3)c21 | 1.2 µM | 2.44 µM | 1.82 µM | 1.44 µM |  |  |  |  |  | 
15 |  | COc1ccc(Nc2ccc3c(c2)S(=O)(=O)C=C3)cc1 | 1.4 µM | 1.22 µM | 1.21 µM | 1.17 µM |  |  |  |  |  | 
16 |  | O=S1(=O)C=Cc2ccc(Nc3ccc(Cl)c(Cl)c3)cc21 | 0.89 µM | 3.32 µM | 2.23 µM | 2.47 µM |  |  |  |  |  | 
17 |  | O=S1(=O)C=Cc2cccc(Nc3ccccc3C(F)(F)F)c21 | 3.9 µM | 4.12 µM | 8.1 µM | 5.95 µM |  |  |  |  |  | 
18 |  | O=S1(=O)C=Cc2ccc(Nc3cccc(OC(F)(F)F)c3)cc21 | 2.08 µM | 1.37 µM | 2.02 µM | 1.98 µM |  |  |  |  |  | 
19 |  | COc1ccc(Nc2cccc3c2S(=O)(=O)C=C3)cc1 | 1.04 µM | 2.59 µM | 0.94 µM | 1.99 µM |  |  |  |  |  | 
20 |  | O=S1(=O)C=Cc2cccc(Nc3ccc(F)c(F)c3)c21 | 1.89 µM | 2.5 µM | 0.95 µM | 0.68 µM |  |  |  |  |  | 
21 |  | O=S1(=O)C=Cc2cccc(Nc3ccc(Cl)cc3)c21 | 1.21 µM | 1.04 µM | 0.68 µM | 0.26 µM |  |  | 1.4 - 7.2 | 1.4 - 7.2 | 1.4 - 7.2 | 1.4 - 7.2
22 |  | O=S1(=O)C=Cc2cccc(Nc3cccc(F)c3)c21 | 1.91 µM | 2.55 µM | 1.12 µM | 1.22 µM |  |  |  |  |  | 
23 |  | O=S1(=O)C=Cc2ccc(Nc3ccc(F)c(F)c3)cc21 | 3.05 µM | 1.55 µM | 2.61 µM | 3.02 µM |  |  |  |  |  | 
24 |  | O=S1(=O)C=Cc2cccc(Nc3ccc(OC(F)(F)F)cc3)c21 | 2.1 µM | 1.57 µM | 2.69 µM | 2.38 µM |  |  |  |  |  | 
25 |  | O=S1(=O)C=Cc2cccc(Nc3c(F)c(F)c(F)c(F)c3F)c21 | 4.46 µM | 3.48 µM | 2.3 µM | 3.37 µM |  |  |  |  |  | 
